What was measured:
[1] = Detection of compound level in cynomolgus monkey cryopreserved hepatocytes treated with 25 uM of BMS-562086 after 3 hrs by HPLC analysis; assay type: ADME, cell-based, Macaca fascicularis, Hepatocyte
In short: (§1)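 Mouse, rat, dog, monkey and human hepatocytes (trypan blue viability checked) at 1.0×10^6 cells/ml in Krebs-Henseleit buffer were incubated with 25 µM compound, in duplicate. Conditions were 37°C, 95/5 O2/CO2, orbital shaking, 3 h. 7-Ethoxycoumarin and 7-hydroxycoumarin (100 µM) served as positive controls, with a cell-free negative control. Reactions were quenched with ice-cold acetonitrile, then sonicated and centrifuged; supernatants were analysed by LC/MS/MS.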

Hepatocyte [2] = experiment: Detection of compound level in human cryopreserved hepatocytes treated with 25 uM of BMS-562086 after 3 hrs by HPLC analysis; assay type: ADME, cell-based; in short: as §1
[3] = Detection of compound level in beagle dog hepatocytes treated with 25 uM of BMS-562086 after 3 hrs by HPLC analysis; assay type: ADME, cell-based, Canis lupus familiaris, Hepatocyte; in short: as §1
Hepatocyte [4] = experiment: Detection of compound level in rat hepatocytes treated with 25 uM of BMS-562086 after 3 hrs by HPLC analysis; assay type: ADME, cell-based; in short: as §1
Hepatocyte [5] = experiment: Detection of compound level in mouse hepatocytes treated with 25 uM of BMS-562086 after 3 hrs by HPLC analysis; assay type: ADME, cell-based; in short: as §1
[6] = Apparent permeability from apical to basolateral side in human Caco2 cells; assay type: ADME, cell-based; conditions: Caco-2
In short: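 Caco-2 cells (passage 50-60) were seeded at 60,000 cells/cm2 on polycarbonate Transwells and cultured 21-25 days. Transport buffer was HBSS with 2% DMA, pH 7.4. Compound was applied apically at 25 µM at 37°C. Only monolayers with TEER 400-500 Ω cm2 at start and end were used, with mannitol as an integrity probe. Papp = (dQ/dt)/(A×C0).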

Drug metabolism [1] | Drug metabolism (Hepatocyte [2]) | Drug metabolism [3] | Drug metabolism (Hepatocyte [4]) | Drug metabolism (Hepatocyte [5]) | Papp A→B [6] [×10⁻⁶ cm/s] | SMILES
metabolite_detected | metabolite_detected | metabolite_detected | metabolite_detected | metabolite_detected |  | CCOc1ccc2ccc(=O)oc2c1
 |  |  |  |  | 0.21 | OC[C@@H](O)[C@@H](O)[C@H](O)[C@H](O)CO [MANNITOL]
metabolite_detected | metabolite_detected | metabolite_detected | metabolite_detected | metabolite_detected |  | O=c1ccc2ccc(O)cc2o1 [UMBELLIFERONE]
